ChEMBL document CHEMBL1124929, “Indolo[2,1-a]isoquinolines. Syntheses, steroid hormone receptor binding affinities, and cytostatic activity” (1990)

Experiments:
MDA-MB-231 [1] = experiment: Cytostatic effect on hormone-independent MDA-MB 231 human breast cancer cell proliferation at5x10E-6M; assay type: functional
Summary of the method: (§1)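 Cells were plated at about 2 × 10⁴ per well in six-well dishes. MCF-7 cells were grown in modified improved MEM with 5% NCS, switched to charcoal-treated NCS two weeks before the test, and exposed for 5 days with a re-dose on day 4. MDA-MB 231 cells were grown in McCoy 5a with 10% NCS and exposed for 2 days. Compounds were given 1 day after plating in 0.1% DMSO, with DMSO-matched controls. Read-out was cell number as % T/C, mean of three experiments with six dishes.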

[2] = target: T1, Androgen Receptor (Bos taurus) (UniProt Q5EM59); experiment: Relative binding affinity(RBA) for 50% displacement of [3H]mibolerone from Androgen receptor compared to testorone
T1 sequence (whole entry): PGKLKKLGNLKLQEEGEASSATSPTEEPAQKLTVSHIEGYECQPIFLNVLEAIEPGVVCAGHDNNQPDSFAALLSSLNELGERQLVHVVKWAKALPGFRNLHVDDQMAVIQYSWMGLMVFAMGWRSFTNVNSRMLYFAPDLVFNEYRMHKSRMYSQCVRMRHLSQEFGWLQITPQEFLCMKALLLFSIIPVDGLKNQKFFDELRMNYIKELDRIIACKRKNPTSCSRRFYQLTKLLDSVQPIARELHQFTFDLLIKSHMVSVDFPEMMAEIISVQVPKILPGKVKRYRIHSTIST
Summary of the method: (§2)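 Receptor source was calf uterine cytosol (105000g supernatant, 3 mg/mL protein in assay). Buffers were Tris/EDTA pH 7.4, with NaN₃ for ER, molybdate/glycerol for AR, and sucrose for PR. Tracers were 1 nM [³H]estradiol, [³H]mibolerone or [³H]Org 2058. Incubation was at 0–4 °C for 16 h (ER) or 2 h (AR, PR), with 4–6 competitor concentrations. Nonspecific binding used 2 µM of the unlabeled hormone. Separation was by dextran-coated charcoal. RBA is the ratio of IC50 values for hormone and compound ×100, mean of two triplicate experiments.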

[3] = target: T2, Androgen receptor (Mus musculus) (UniProt P19091); experiment: Inhibition of seminal vesicle weight in intact mice at 10.0 ug
T2 sequence (whole entry): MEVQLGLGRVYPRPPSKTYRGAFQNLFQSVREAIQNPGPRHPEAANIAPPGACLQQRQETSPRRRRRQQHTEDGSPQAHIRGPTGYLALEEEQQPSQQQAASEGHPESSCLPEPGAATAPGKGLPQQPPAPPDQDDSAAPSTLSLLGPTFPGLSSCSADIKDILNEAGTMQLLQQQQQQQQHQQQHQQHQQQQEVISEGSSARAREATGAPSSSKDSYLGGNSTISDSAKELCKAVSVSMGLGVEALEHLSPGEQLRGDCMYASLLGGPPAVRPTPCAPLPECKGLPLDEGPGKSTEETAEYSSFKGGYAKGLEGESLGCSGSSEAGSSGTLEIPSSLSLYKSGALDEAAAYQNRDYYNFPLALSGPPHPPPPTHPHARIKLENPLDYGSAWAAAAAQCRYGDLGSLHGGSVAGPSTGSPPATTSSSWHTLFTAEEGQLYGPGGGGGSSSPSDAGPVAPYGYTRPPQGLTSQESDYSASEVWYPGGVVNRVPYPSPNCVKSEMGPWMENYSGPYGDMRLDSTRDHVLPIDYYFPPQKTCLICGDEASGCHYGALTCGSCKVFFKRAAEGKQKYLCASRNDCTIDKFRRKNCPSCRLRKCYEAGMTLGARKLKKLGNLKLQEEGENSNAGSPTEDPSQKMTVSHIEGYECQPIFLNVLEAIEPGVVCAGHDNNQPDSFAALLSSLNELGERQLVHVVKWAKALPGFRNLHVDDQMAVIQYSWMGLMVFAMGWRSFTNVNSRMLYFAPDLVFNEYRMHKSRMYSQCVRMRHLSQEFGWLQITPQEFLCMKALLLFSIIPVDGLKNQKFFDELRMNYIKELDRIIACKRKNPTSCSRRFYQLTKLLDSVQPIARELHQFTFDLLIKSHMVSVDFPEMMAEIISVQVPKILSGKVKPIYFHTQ

[4] = target: T3, Estrogen receptor (Mus musculus) (UniProt O08537+P19785); experiment: Estrogenic activity in uterotrophic assay in immature mice at 50.0 ug subcutaneous dose; assay type: functional
Summary of the method: (§3)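 Immature female NMRI mice, 20 days old, in groups of 6-10, were dosed sc once daily for three consecutive days. Compounds were given in PEG/0.9% saline 1:1; vehicle controls were included. Animals were killed 24 h after the last dose. Uteri were fixed in Bouin solution and the effect was taken as uterine dry weight (mg)/body weight (g) ×100, given as mean ± SD.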

[5] = target: T3, Estrogen receptor (Mus musculus); experiment: Inhibition of 0.4 ug estrone-stimulated uterine growth in mice at 10.0 ug subcutaneous dose; assay type: functional
Summary of the method: (§4)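 Immature 20-day-old female NMRI mice received sc injections on three consecutive days. Each injection held 0.4 µg estrone plus the compound in PEG/saline 1:1. […] Significance was tested by Mann-Whitney U test.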

[6] = target: T3, Estrogen receptor (Mus musculus); experiment: Estrogenic activity in uterotrophic assay in immature mice at 125 ug subcutaneous dose; assay type: functional; summary of the method: as §3
[7] = target: T2, Androgen receptor (Mus musculus); experiment: Relative effect on seminal vesicle weight in adult and castrated mice at 100 ug dose; assay type: functional, tissue-based
Summary of the method: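 Adult male mice, 23–25 g, six per group, were used intact or castrated via the scrotal route under ether 5 days before the test. Castrates received 0.3 mg testosterone propionate daily. Compounds were injected daily in olive oil for nine days. Seminal vesicles were taken 24 h later, fixed in Bouin solution, dried overnight at 100 °C and weighed. Result is organ mg/body g ×100; % inhibition = [1 − treated/control] × 100.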

[8] = target: T3, Estrogen receptor (Mus musculus); experiment: (§5) Estrogenic activity in uterotrophic assay in immature mice at 2 ug subcutaneous dose; assay type: functional; summary of the method: as §3
MCF7 [9] = experiment: Effect on hormone-dependent MCF-7 human breast cancer cell proliferation at 1x10E-5 M; assay type: functional; summary of the method: as §1
MDA-MB-231 [10] = experiment: Effect on [3H]thymidine incorporation into MDA-MB 231 human breast cancer cells at 5x10E-6M; assay type: functional
Summary of the method: (§6)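 Cells were seeded at ~2 × 10⁴ per well, treated from the next day in 0.1% DMSO, with DMSO controls. MCF-7 cells were held in charcoal-stripped NCS for 2 weeks, treated for 5 days and re-dosed on day 4. MDA-MB 231 cells were grown in McCoy 5a/10% NCS and treated for 2 days. At the end, 1 µCi [³H]thymidine per well was added for 2 h. Result is % T/C, mean of three experiments × six dishes.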

MCF7 [11] = experiment: Effect on [3H]thymidine incorporation into MCF-7 human breast cancer cells at 1x10E-6M; assay type: functional; summary of the method: as §6
Bos taurus = organism: Bos taurus; experiment: Relative binding affinity(RBA) as ratio of progesterone and compound required to displace [3H]-org 2058 binding to Progesterone receptor by 50%; summary of the method: as §2
[12] = target: T3, Estrogen receptor (Mus musculus); experiment: as §5; assay type: functional; summary of the method: as §3; remark: listed apart in the source
[13] = target: T3, Estrogen receptor (Mus musculus); experiment: Inhibition of 0.4 ug estrone-stimulated uterine growth in mice at 125 ug subcutaneous dose; p<0.01; assay type: functional; summary of the method: as §4
[14] = target: T3, Estrogen receptor (Mus musculus); experiment: Estrogenic activity in uterotrophic assay in immature mice at 250 ug subcutaneous dose; assay type: functional; summary of the method: as §3
[15] = target: T3, Estrogen receptor (Mus musculus); experiment: Inhibition of 0.4 ug estrone-stimulated uterine growth in mice at 50.0 ug subcutaneous dose; p<0.01; assay type: functional; summary of the method: as §4

T3 sequence (O08537 whole entry, looked up): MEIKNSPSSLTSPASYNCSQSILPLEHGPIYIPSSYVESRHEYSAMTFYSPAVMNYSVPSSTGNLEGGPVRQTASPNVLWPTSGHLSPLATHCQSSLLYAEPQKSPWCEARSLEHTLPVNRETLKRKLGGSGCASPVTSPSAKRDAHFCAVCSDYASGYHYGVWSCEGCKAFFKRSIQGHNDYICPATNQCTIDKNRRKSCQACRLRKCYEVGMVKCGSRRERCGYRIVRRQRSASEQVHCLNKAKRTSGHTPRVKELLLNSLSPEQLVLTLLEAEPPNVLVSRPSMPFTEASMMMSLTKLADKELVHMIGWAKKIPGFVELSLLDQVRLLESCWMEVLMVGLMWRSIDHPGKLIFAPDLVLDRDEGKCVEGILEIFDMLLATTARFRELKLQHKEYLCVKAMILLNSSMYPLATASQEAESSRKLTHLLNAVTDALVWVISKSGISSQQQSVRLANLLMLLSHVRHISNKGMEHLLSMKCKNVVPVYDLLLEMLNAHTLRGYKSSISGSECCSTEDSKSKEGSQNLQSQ
T3 sequence (P19785 whole entry, looked up): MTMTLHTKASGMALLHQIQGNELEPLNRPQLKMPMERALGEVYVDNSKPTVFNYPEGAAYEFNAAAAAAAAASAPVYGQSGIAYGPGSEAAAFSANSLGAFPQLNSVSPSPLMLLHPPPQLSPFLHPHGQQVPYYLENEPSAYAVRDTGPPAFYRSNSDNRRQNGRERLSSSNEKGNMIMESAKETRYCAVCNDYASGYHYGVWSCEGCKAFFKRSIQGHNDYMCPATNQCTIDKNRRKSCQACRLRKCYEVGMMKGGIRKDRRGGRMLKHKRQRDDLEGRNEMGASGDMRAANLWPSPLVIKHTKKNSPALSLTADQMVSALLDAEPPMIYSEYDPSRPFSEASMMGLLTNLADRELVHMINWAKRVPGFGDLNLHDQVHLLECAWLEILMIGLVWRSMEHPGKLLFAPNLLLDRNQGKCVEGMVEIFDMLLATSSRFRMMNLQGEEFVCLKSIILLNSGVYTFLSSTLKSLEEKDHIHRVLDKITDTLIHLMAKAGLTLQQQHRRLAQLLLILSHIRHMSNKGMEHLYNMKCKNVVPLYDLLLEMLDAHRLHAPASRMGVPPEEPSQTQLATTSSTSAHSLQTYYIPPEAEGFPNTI

RBA [2]: 0.23 | inhibition [3]: 22% | Effect [4]: 45.7 | inhibition [5]: 12.2% | Effect [6]: 39.5 | Relative seminal vesicle weight [7]: 54.5 | Effect [8]: 52.3 | RBA (Bos taurus): 0.13 | Effect [12]: 18.5 | inhibition [13]: 42% | Effect [14]: 53.4 | inhibition [15]: 25.9%
SMILES: CCC1Cc2cc(OC(C)=O)ccc2-c2cc3cc(OC(C)=O)ccc3n21 (stereo unspecified)
T/C (MDA-MB-231 [1]): 4% | T/C (MCF7 [9]): 8% | T/C (MDA-MB-231 [10]): 4% | T/C (MCF7 [11]): 25%
